Measurements from ChEMBL document CHEMBL2176952, “Anticancer activity and cellular repression of c-MYC by the G-quadruplex-stabilizing 11-piperazinylquindoline is not dependent on direct targeting of the G-quadruplex in the c-MYC promoter” (J Med Chem, 2012).
Activity calls are given as the source filed them. The calls are words filed in the database; no cut-off is given here.

Assays:
Nucleic Acid [1] = assay: Thermal stability of c-MYC G-quadruplex DNA assessed as change in melting temperature at DNA:compound ratio 1:1 by spectropolarimeter analysis; assay type: nucleic-acid assay
Method in brief: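 c-MYC G-quadruplex at 5 μM in 50 mM Tris-HCl pH 7.4, held 10 min at 25 °C, heated 10 min at 95 °C and air-cooled over ~30 min. Compound then added at 1 equivalent. Melting followed by CD spectropolarimetry; ΔTm = Tm with compound minus Tm of control.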

HCT-116 [2] = assay: Cytotoxicity against human HCT116 cells after 96 hrs by MTS assay; assay type: functional, cell-based; conditions: HCT-116, 96 h
Method in brief: (§1)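 MTS viability after 96 h exposure. HCT-116 grown in DMEM, Raji in RPMI-1640, each with 10% FBS and penicillin/streptomycin at 37 °C, 5% CO2, kept in exponential growth. Compound spanned a 5–6 log range in 0.5 log steps. IC50 from non-linear regression; biological triplicates.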

Raji = assay: Cytotoxicity against human Raji cells after 96 hrs by MTS assay; assay type: functional, cell-based; method in brief: as §1
CA46 = assay: Cytotoxicity against human CA46 cells after 24 hrs by MTS assay; assay type: functional, cell-based; conditions: CA46, 24 h
Nucleic Acid [3] = assay: Binding affinity to HIF1alpha G-quadruplex DNA in human HCT116 cells assessed as change in HIF1alpha mRNA expression at 23 uM up to 48 hrs by RT-PCR analysis; assay type: cell-based; conditions: HCT-116
Nucleic Acid [4] = assay: Binding affinity to hTERT G-quadruplex DNA at 2 uM after 48 hrs by competition dialysis method; assay type: nucleic-acid assay
Method in brief: (§2)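 DNA at 75 μM in 50 mM Tris-HCl with 25 mM KCl. Duplexes annealed by heating to 95 °C then slow cooling at 1 °C/min. G-quadruplexes formed by 95 °C for 10 min with rapid air cooling, topology checked by CD. Dialysed 48 h in a cold room against BPES with 25 mM KCl and 2 μM compound. Bound compound measured by UV absorbance against a standard curve, expressed per binding site. Run in duplicate.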

HCT-116 [5] = assay: Increase in VEGFA G-quadruplex DNA expression in human HCT116 cells by qPCR analysis; assay type: functional, cell-based
Nucleic Acid [6] = assay: Binding affinity to c-MYC G-quadruplex DNA in human HCT116 cells assessed as decrease in c-MYC mRNA expression at 31 uM at 48 hrs by RT-PCR analysis; assay type: cell-based; conditions: HCT-116
Nucleic Acid [7] = assay: Binding affinity to PDGFRbeta G-quadruplex DNA in human HCT116 cells assessed as downregulation of PDGFRbeta mRNA expression at 31 uM at 48 hrs by RT-PCR analysis; assay type: cell-based; conditions: HCT-116
Nucleic Acid [8] = assay: Binding affinity to c-MYC G-quadruplex DNA in human HCT116 cells assessed as decrease in c-MYC mRNA expression at 31 uM at 6 hrs by RT-PCR analysis; assay type: cell-based; conditions: HCT-116
Nucleic Acid [9] = assay: Binding affinity to HIF1alpha G-quadruplex DNA at 2 uM after 48 hrs by competition dialysis method; assay type: nucleic-acid assay; method in brief: as §2
Nucleic Acid [10] = assay: Binding affinity to hTERT G-quadruplex DNA in human HCT116 cells assessed as downregulation of hTERT mRNA expression at 31 uM at 48 hrs by RT-PCR analysis; assay type: cell-based; conditions: HCT-116
Nucleic Acid [11] = assay: Binding affinity to PDGFRbeta G-quadruplex DNA in human HCT116 cells assessed as downregulation of PDGFRbeta mRNA expression at 31 uM at 6 hrs by RT-PCR analysis; assay type: cell-based; conditions: HCT-116
HCT-116 [12] = assay: Cytotoxicity against human HCT116 cells after 24 hrs by MTS assay; assay type: functional, cell-based; conditions: HCT-116, 24 h
Nucleic Acid [13] = assay: Binding affinity to PDGFRbeta G-quadruplex DNA in human HCT116 cells assessed as downregulation of PDGFRbeta mRNA expression at 31 uM at 24 hrs by RT-PCR analysis; assay type: cell-based; conditions: HCT-116
Nucleic Acid [14] = assay: Decrease of c-MYC G-quadruplex DNA-mediated c-MYC expression in exon1 in human CA46 cells at 2.8 uM at 48 hrs by exon-specific assay; assay type: cell-based
Nucleic Acid [15] = assay: Binding affinity to hTERT G-quadruplex DNA in human HCT116 cells assessed as downregulation of hTERT mRNA expression at 31 uM at 6 hrs by RT-PCR analysis; assay type: cell-based; conditions: HCT-116
Nucleic Acid [16] = assay: Binding affinity to HIF1alpha G-quadruplex DNA in human HCT116 cells assessed as change in HIF1alpha mRNA expression at 31 uM up to 48 hrs by RT-PCR analysis; assay type: cell-based; conditions: HCT-116
Nucleic Acid [17] = assay: Decrease of c-MYC G-quadruplex DNA-mediated c-MYC expression in exon1 in human CA46 cells at 2.8 uM at 6 hrs by exon-specific assay; assay type: cell-based
Nucleic Acid [18] = assay: Decrease of c-MYC G-quadruplex DNA-mediated c-MYC expression in exon1 in human CA46 cells at 2.8 uM at 24 hrs by exon-specific assay; assay type: cell-based
Nucleic Acid [19] = assay: Binding affinity to dAdT DNA at 2 uM after 48 hrs by competition dialysis method; assay type: nucleic-acid assay; method in brief: as §2
Nucleic Acid [20] = assay: Binding affinity to hTERT G-quadruplex DNA in human HCT116 cells assessed as downregulation of hTERT mRNA expression at 31 uM at 24 hrs by RT-PCR analysis; assay type: cell-based; conditions: HCT-116
Nucleic Acid [21] = assay: Binding affinity to dGdC DNA at 2 uM after 48 hrs by competition dialysis method; assay type: nucleic-acid assay; method in brief: as §2
Nucleic Acid [22] = assay: Binding affinity to PDGFRbeta G-quadruplex DNA at 2 uM after 48 hrs by competition dialysis method; assay type: nucleic-acid assay; method in brief: as §2
Nucleic Acid [23] = assay: Binding affinity to hTERT G-quadruplex DNA in human HCT116 cells assessed as downregulation of hTERT mRNA expression at 23 uM by RT-PCR analysis; assay type: cell-based; conditions: HCT-116, TDE = time-dependent effect
Nucleic Acid [24] = assay: Decrease of c-MYC G-quadruplex DNA-mediated c-MYC expression in exon1 in human CA46 cells at 19.4 uM at 24 hrs by exon-specific assay; assay type: cell-based
Nucleic Acid [25] = assay: Binding affinity to c-MYC G-quadruplex DNA in human HCT116 cells assessed as decrease in c-MYC mRNA expression at 23 uM from 6 to 48 hrs by RT-PCR analysis; assay type: cell-based; conditions: HCT-116
Nucleic Acid [26] = assay: Binding affinity to VEGFA G-quadruplex DNA in human HCT116 cells assessed as change in VEGFA mRNA expression at 23 uM up to 48 hrs by RT-PCR analysis; assay type: cell-based; conditions: HCT-116
Nucleic Acid [27] = assay: Binding affinity to PDGFRbeta G-quadruplex DNA in human HCT116 cells assessed as change in PDGFRbeta mRNA expression at 23 uM up to 48 hrs by RT-PCR analysis; assay type: cell-based; conditions: HCT-116
Nucleic Acid [28] = assay: Decrease of c-MYC G-quadruplex DNA-mediated c-MYC expression in exon1 in human CA46 cells at 19.4 uM at 48 hrs by exon-specific assay; assay type: cell-based
Nucleic Acid [29] = assay: Decrease of c-MYC G-quadruplex DNA-mediated c-MYC expression in exon1 in human CA46 cells at 19.4 uM at 6 hrs by exon-specific assay; assay type: cell-based
Nucleic Acid [30] = assay: Binding affinity to c-MYC G-quadruplex DNA at 2 uM after 48 hrs by competition dialysis method; assay type: nucleic-acid assay; method in brief: as §2

SMILES: CN(C)CCN1CCN(c2c3cc(-c4ccc(F)c(F)c4)ccc3nc3c2[nH]c2ccccc23)CC1
- ΔTm (Nucleic Acid [1]): 6.5 °C
- IC50 (HCT-116 [2]): 3.7 µM
- IC50 (Raji): 5.8 µM

SMILES: CN1CCN(c2c3ccccc3nc3c2[nH]c2ccccc23)CC1
- ΔTm (Nucleic Acid [1]): 3 °C
- IC50 (HCT-116 [2]): 3.5 µM
- IC50 (Raji): 5.44 µM

SMILES: CN(C)CCN1CCN(c2c3cc(-c4ccncc4)ccc3nc3c2[nH]c2ccccc23)CC1
- ΔTm (Nucleic Acid [1]): 8.6 °C
- IC50 (HCT-116 [2]): 20.9 µM
- IC50 (Raji): 45 µM

SMILES: CCN(CC)CCNc1c2ccccc2nc2c1[nH]c1ccccc12
- ΔTm (Nucleic Acid [1]): 5.2 °C
- IC50 (HCT-116 [2]): 0.11 µM
- IC50 (Raji): 0.7 µM
- IC50 (CA46): 10 µM

SMILES: c1ccc2c(N3CCN(CCN4CCOCC4)CC3)c3[nH]c4ccccc4c3nc2c1
- ΔTm (Nucleic Acid [1]): 5.9 °C
- IC50 (HCT-116 [2]): 9.1 µM
- IC50 (Raji): 52.9 µM

SMILES: CN(C)CCCN1CCN(c2c3ccccc3nc3c2[nH]c2ccccc23)CC1
- ΔTm (Nucleic Acid [1]): 11.4 °C
- IC50 (HCT-116 [2]): 0.9 µM
- IC50 (Raji): 11.8 µM

SMILES: CCN(CC)CCN1CCN(c2c3ccccc3nc3c2[nH]c2ccccc23)CC1
- ΔTm (Nucleic Acid [1]): 10.3 °C
- IC50 (HCT-116 [2]): 3.4 µM
- IC50 (Raji): 26 µM

SMILES: CN(C)CCCn1c2ccccc2c2nc3ccccc3c(N3CCN(C)CC3)c21
- ΔTm (Nucleic Acid [1]): 2.8 °C
- IC50 (HCT-116 [2]): 2.98 µM
- IC50 (Raji): 7.03 µM

SMILES: c1ccc2c(-c3ccc(CCN4CCOCC4)cc3)c3[nH]c4ccccc4c3nc2c1
- ΔTm (Nucleic Acid [1]): 1.9 °C
- IC50 (HCT-116 [2]): > 100 µM
- IC50 (Raji): > 100 µM

SMILES: COCCCN1CCN(c2c3ccccc3nc3c2[nH]c2ccccc23)CC1
- ΔTm (Nucleic Acid [1]): 6.3 °C
- IC50 (HCT-116 [2]): 6.3 µM
- IC50 (Raji): 21.3 µM

SMILES: c1ccc2c(N3CCN(CCN4CCCCC4)CC3)c3[nH]c4ccccc4c3nc2c1
- ΔTm (Nucleic Acid [1]): 8.8 °C
- IC50 (HCT-116 [2]): 0.5 µM
- IC50 (Raji): 56.1 µM

SMILES: c1ccc2c(N3CCNCC3)c3[nH]c4ccccc4c3nc2c1
- ΔTm (Nucleic Acid [1]): 6.7 °C
- IC50 (HCT-116 [2]): 4.3 µM
- IC50 (Raji): 33.9 µM

SMILES: OCCCN1CCN(c2c3ccccc3nc3c2[nH]c2ccccc23)CC1
- ΔTm (Nucleic Acid [1]): 1.3 °C
- IC50 (HCT-116 [2]): 2.4 µM
- IC50 (Raji): > 100 µM

SMILES: CN(C)CCCn1c2ccccc2c2nc3ccccc3c(N3CCN(CCN(C)C)CC3)c21
- Activity (Nucleic Acid [3]): inactive
- Activity (Nucleic Acid [4]): Active
- Activity (HCT-116 [5]): Active
- Activity (Nucleic Acid [6]): inactive
- Activity (Nucleic Acid [7]): inactive
- Activity (Nucleic Acid [8]): Active
- Activity (Nucleic Acid [9]): Active
- Activity (Nucleic Acid [10]): inactive
- Activity (Nucleic Acid [11]): Active
- ΔTm (Nucleic Acid [1]): 16.5 °C
- IC50 (HCT-116 [12]): 31 µM
- Activity (Nucleic Acid [13]): Active
- Activity (Nucleic Acid [14]): inactive
- Activity (Nucleic Acid [15]): Active
- Activity (Nucleic Acid [16]): inactive
- Activity (Nucleic Acid [17]): inactive
- IC50 (HCT-116 [2]): 3.4 µM
- IC50 (Raji): 3.1 µM
- Activity (Nucleic Acid [18]): inactive
- Activity (Nucleic Acid [19]): Active
- Activity (Nucleic Acid [20]): Active
- Activity (Nucleic Acid [21]): Active
- Activity (Nucleic Acid [22]): Active
- IC50 (CA46): 2.8 µM

SMILES: CN(C)CCN1CCN(c2c3cc(-c4ccc(CCN5CCOCC5)cc4)ccc3nc3c2[nH]c2ccccc23)CC1
- ΔTm (Nucleic Acid [1]): 13.1 °C
- IC50 (HCT-116 [2]): 3.8 µM
- IC50 (Raji): 10.8 µM

SMILES: CN(C)CCN1CCN(c2c3ccccc3nc3c2[nH]c2ccccc23)CC1
- Activity (Nucleic Acid [23]): tde
- Activity (Nucleic Acid [3]): inactive
- Activity (Nucleic Acid [24]): inactive
- Activity (Nucleic Acid [25]): Active
- ΔTm (Nucleic Acid [1]): 6.7 °C
- IC50 (HCT-116 [12]): 23 µM
- Activity (Nucleic Acid [16]): inactive
- IC50 (HCT-116 [2]): 0.97 µM
- Activity (Nucleic Acid [26]): Active
- IC50 (Raji): 2.33 µM
- Activity (Nucleic Acid [27]): Active
- Activity (Nucleic Acid [19]): Active
- Activity (Nucleic Acid [28]): inactive
- Activity (Nucleic Acid [21]): Active
- Activity (Nucleic Acid [29]): inactive
- Activity (Nucleic Acid [30]): Active
- IC50 (CA46): 19.4 µM
